Measured values as given in ChEMBL document CHEMBL2331322, “Synthesis and antimicrobial activity of some new benzo and naphthonitrile derivatives” (2013).
≈ marks a conversion by molar mass, not a printed value.

How the values were obtained:
Type in all cases: functional
Bacillus subtilis [1] = assay: Antimicrobial activity against Bacillus subtilis at 1 mg/mL after 24 hrs by agar disc diffusion method; details: read-out: DIZ
How it was run: (§1)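 Sterile 5 mm filter paper disks were impregnated with test solution in DMF (1 mg/mL) and placed on agar plates seeded with the test organism, in triplicate. Bacteria were incubated at 37 °C for 24 h and fungi for […] (so in the source). The read-out was the average inhibition zone diameter around the disks, in mm.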

Botrytis fabae [2] = assay: Antimicrobial activity against Botrytis fabae after 48 hrs by microdilution susceptibility test
How it was run: (§2)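 MIC was determined by broth microdilution, using Müller–Hinton broth for bacteria and Sabouraud liquid medium for fungi. Stocks were made in DMF and serially diluted twofold. Wells were inoculated at 10⁶ CFU/mL and plates incubated at 36 °C for 24–48 h, with controls included. Only compounds giving agar-diffusion zones >14 mm were tested.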

Fusarium oxysporum [3] = assay: Antimicrobial activity against Fusarium oxysporum after 48 hrs by microdilution susceptibility test; how it was run: as §2
Pseudomonas aeruginosa [4] = assay: Antimicrobial activity against Pseudomonas aeruginosa after 24 hrs by microdilution susceptibility test; how it was run: as §2
Escherichia coli [5] = assay: Antimicrobial activity against Escherichia coli after 24 hrs by microdilution susceptibility test; how it was run: as §2
Bacillus subtilis [6] = assay: Antimicrobial activity against Bacillus subtilis after 24 hrs by microdilution susceptibility test; how it was run: as §2
Bacillus thuringiensis [7] = assay: Antimicrobial activity against Bacillus thuringiensis after 24 hrs by microdilution susceptibility test; how it was run: as §2
Botrytis fabae [8] = assay: Antimicrobial activity against Botrytis fabae at 1 mg/mL […] by agar disc diffusion method; details: read-out: DIZ
Fusarium oxysporum [9] = assay: Antimicrobial activity against Fusarium oxysporum at 1 mg/mL after 48 hrs by agar disc diffusion method; details: read-out: DIZ; how it was run: as §1
Pseudomonas aeruginosa [10] = assay: Antimicrobial activity against Pseudomonas aeruginosa at 1 mg/mL after 24 hrs by agar disc diffusion method; details: read-out: DIZ; how it was run: as §1
Escherichia coli [11] = assay: Antimicrobial activity against Escherichia coli at 1 mg/mL after 24 hrs by agar disc diffusion method; details: read-out: DIZ; how it was run: as §1
Bacillus thuringiensis [12] = assay: Antimicrobial activity against Bacillus thuringiensis at 1 mg/mL after 24 hrs by agar disc diffusion method; details: read-out: DIZ; how it was run: as §1

SMILES | zone of inhibition at 1000 µg/mL (Bacillus subtilis [1]) | MIC (Botrytis fabae [2]) | MIC (Fusarium oxysporum [3]) | MIC (Pseudomonas aeruginosa [4]) | MBC (Escherichia coli [5]) | MIC (Escherichia coli [5]) | MBC (Bacillus subtilis [6]) | MIC (Bacillus subtilis [6]) | MIC (Bacillus thuringiensis [7]) | zone of inhibition at 1000 µg/mL (Botrytis fabae [8]) | zone of inhibition at 1000 µg/mL (Fusarium oxysporum [9]) | zone of inhibition at 1000 µg/mL (Pseudomonas aeruginosa [10]) | zone of inhibition at 1000 µg/mL (Escherichia coli [11]) | zone of inhibition at 1000 µg/mL (Bacillus thuringiensis [12])
COc1ccc(-n2nc3[nH]c(=N)c4ccccc4c3n2)cc1 | 33 mm | 25 µg/mL (≈ 85.8 µM) | 25 µg/mL (≈ 85.8 µM) | 50 µg/mL (≈ 172 µM) | 200 µg/mL (≈ 687 µM) | 50 µg/mL (≈ 172 µM) | 200 µg/mL (≈ 687 µM) | 50 µg/mL (≈ 172 µM) | 50 µg/mL (≈ 172 µM) | 15 mm | 19 mm | 15 mm | 19 mm | 35 mm
COc1ccc(/N=N/C(C(N)=O)c2ccccc2C#N)cc1 (stereo not given) | 32 mm | 50 µg/mL (≈ 170 µM) | 25 µg/mL (≈ 84.9 µM) | 25 µg/mL (≈ 84.9 µM) | 100 µg/mL (≈ 340 µM) | 12.5 µg/mL (≈ 42.5 µM) | 100 µg/mL (≈ 340 µM) | 25 µg/mL (≈ 84.9 µM) | 12.5 µg/mL (≈ 42.5 µM) | 26 mm | 16 mm | 32 mm | 30 mm | 19 mm
Cc1ccc(-n2nc3[nH]c(=N)c4ccccc4c3n2)cc1 | 30 mm | 50 µg/mL (≈ 182 µM) | 50 µg/mL (≈ 182 µM) | 50 µg/mL (≈ 182 µM) | 200 µg/mL (≈ 726 µM) | 50 µg/mL (≈ 182 µM) | 200 µg/mL (≈ 726 µM) | 50 µg/mL (≈ 182 µM) | 50 µg/mL (≈ 182 µM) | 20 mm | 19 mm | 15 mm | 15 mm | 26 mm
COc1ccc(C2C(C#N)c3ccccc3C(=N)C2(C#N)C#N)cc1 (stereo not given) | 15 mm | 100 µg/mL (≈ 306 µM) | 50 µg/mL (≈ 153 µM) | 100 µg/mL (≈ 306 µM) | 200 µg/mL (≈ 613 µM) | 100 µg/mL (≈ 306 µM) | 200 µg/mL (≈ 613 µM) | 100 µg/mL (≈ 306 µM) | 100 µg/mL (≈ 306 µM) | 20 mm | 19 mm | 26 mm | 31 mm | 18 mm
N#Cc1ccccc1C(C#N)/N=N/c1ccc([N+](=O)[O-])cc1 (stereo not given) | 43 mm | 6.25 µg/mL (≈ 21.5 µM) | 6.25 µg/mL (≈ 21.5 µM) | 6.25 µg/mL (≈ 21.5 µM) | 100 µg/mL (≈ 343 µM) | 6.25 µg/mL (≈ 21.5 µM) | 50 µg/mL (≈ 172 µM) | 3.12 µg/mL (≈ 10.7 µM) | 6.25 µg/mL (≈ 21.5 µM) | 40 mm | 41 mm | 35 mm | 36 mm | 37 mm
COc1cc(-c2c(C#N)c(N)c3ccccc3c2C#N)cc(OC)c1OC | 26 mm | 50 µg/mL (≈ 139 µM) | 50 µg/mL (≈ 139 µM) | 100 µg/mL (≈ 278 µM) | 200 µg/mL (≈ 557 µM) | 100 µg/mL (≈ 278 µM) | 200 µg/mL (≈ 557 µM) | 50 µg/mL (≈ 139 µM) | 50 µg/mL (≈ 139 µM) | 28 mm | 33 mm | 32 mm | 35 mm | 35 mm
N#C/C(=C\c1ccc(Cl)cc1)c1ccccc1C#N | 21 mm | 100 µg/mL (≈ 378 µM) | 100 µg/mL (≈ 378 µM) | 100 µg/mL (≈ 378 µM) | 200 µg/mL (≈ 756 µM) | 100 µg/mL (≈ 378 µM) | 200 µg/mL (≈ 756 µM) | 50 µg/mL (≈ 189 µM) | 50 µg/mL (≈ 189 µM) | 26 mm | 15 mm | 20 mm | 15 mm | 20 mm
CCOC(=O)c1c2[nH]c(=N)c3ccccc3c2nn1-c1ccc([N+](=O)[O-])cc1 | 38 mm | 50 µg/mL (≈ 132 µM) | 25 µg/mL (≈ 66.2 µM) | 50 µg/mL (≈ 132 µM) | 200 µg/mL (≈ 530 µM) | 50 µg/mL (≈ 132 µM) | 200 µg/mL (≈ 530 µM) | 25 µg/mL (≈ 66.2 µM) | 25 µg/mL (≈ 66.2 µM) | 20 mm | 19 mm | 16 mm | 15 mm | 37 mm
CCOC(=O)c1c2[nH]c(=N)c3ccccc3c2nn1-c1ccccc1 | 33 mm | 25 µg/mL (≈ 75.2 µM) | 50 µg/mL (≈ 150 µM) | 50 µg/mL (≈ 150 µM) | 200 µg/mL (≈ 602 µM) | 50 µg/mL (≈ 150 µM) | 200 µg/mL (≈ 602 µM) | 25 µg/mL (≈ 75.2 µM) | 25 µg/mL (≈ 75.2 µM) | 20 mm | 33 mm | 19 mm | 20 mm | 35 mm
COc1cc(/C=C(\C#N)c2ccccc2C#N)cc(OC)c1OC | 20 mm | 100 µg/mL (≈ 312 µM) | 100 µg/mL (≈ 312 µM) | 100 µg/mL (≈ 312 µM) | 200 µg/mL (≈ 624 µM) | 100 µg/mL (≈ 312 µM) | 200 µg/mL (≈ 624 µM) | 100 µg/mL (≈ 312 µM) | 100 µg/mL (≈ 312 µM) | 20 mm | 19 mm | 18 mm | 16 mm | 15 mm
